Rows were chosen to be rich in hits. Some 4.8% of all compounds tested hit in one or more screens of this group.
UCH37 inh = blocks the human deubiquitinase UCH37; Q9Y5K5; purified proteasome/UCH37, Ub-AMC cleavage fluorescence; hit rate 0.33% among 330,000; inhibition, % (no concentration beside the values);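 active means mean inhibition over replicate wells above about 20%, limit read from the data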;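 further: 0% = compound-free wells with enzyme and 100% = wells lacking proteasome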
Target sequence (Q9Y5K5 whole entry, looked up): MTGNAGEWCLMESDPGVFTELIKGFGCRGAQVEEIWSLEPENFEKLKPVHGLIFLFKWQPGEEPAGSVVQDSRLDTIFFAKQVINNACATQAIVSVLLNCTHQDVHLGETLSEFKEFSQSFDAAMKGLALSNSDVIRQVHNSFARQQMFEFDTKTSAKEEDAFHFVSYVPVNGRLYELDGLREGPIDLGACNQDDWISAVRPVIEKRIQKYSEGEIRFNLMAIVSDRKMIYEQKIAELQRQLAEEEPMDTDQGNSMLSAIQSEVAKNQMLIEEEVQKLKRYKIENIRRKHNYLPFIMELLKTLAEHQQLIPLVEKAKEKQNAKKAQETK
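Test system – human UCH37 enzyme supplied as purified proteasome complex · Incubation – 30 min preincubation with enzyme, 25 min cleavage at room temperature · Detection – AMC fluorescence from Ub-AMC cleavage, excitation 355 nm, emission 460 nm · Benchmarks – no-proteasome wells (full inhibition) and compound-free wells (no inhibition)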
ALR H2O2 inh = inhibitors of human sulfhydryl oxidase ALR; P55789; purified ALR, DTT oxidation, H2O2 HRP-luminol luminescence; inhibition, % (no concentration beside the values); hit rate 3.8% among 290,000; AID 485317;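 active means mean replicate inhibition above about 79%, with every replicate also reaching it, limit read from the data; inconclusive means only one of the two criteria met; inactive means mean below limit and not every replicate reaching it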
Target sequence (P55789 whole entry, looked up): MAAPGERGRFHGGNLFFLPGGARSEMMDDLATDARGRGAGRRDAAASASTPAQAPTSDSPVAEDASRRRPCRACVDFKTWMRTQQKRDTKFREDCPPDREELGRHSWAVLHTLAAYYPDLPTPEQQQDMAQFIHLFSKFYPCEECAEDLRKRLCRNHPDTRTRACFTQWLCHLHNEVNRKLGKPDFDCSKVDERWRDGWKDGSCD
Calb FLC = affects C. albicans growth with fluconazole. AID 1979. hit rate 0.57% among 300,000. C. albicans CaCi-2 + fluconazole, Alamar Blue growth, 48 h. growth inhibition, % (no concentration beside the values);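 active means growth inhibition above about 58% in most replicates, limit read from the data, passing the limit was not always enough; inconclusive means exactly half the replicates above a set limit; inactive means most replicates below a set limit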;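 further: all wells also contain fluconazole at 8 µg/ml as a sub-toxic cotreatment; 0% = median of DMSO wells and 100% = median of geldanamycin control wells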
ATG4B inh = inhibitors of human ATG4B cysteine protease; Q9Y4P1; ATG4B cleavage of LC3-PLA2, NBD-HPC fluorescence, 1 h; inhibition, % at 8.33 µM; hit rate 0.51% among 340,000; AID 504462; in the data active means inhibition above about 40%
NLRP3 yeast inh = NALP3 inhibition in yeast; Yeast reconstituted NLRP3/ASC/caspase-1, beta-gal luminescence, 24 h; inhibition, % at 10 µM; hit rate 0.39% among 330,000; AID 2825;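 active means inhibition of 50% or more; inactive means inhibition below 50%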;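 further: plate controls were induced DMSO wells for no effect and uninduced yeast grown without galactose for full effect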
NALP1 inh = NALP1 inhibition; hit rate 0.61% among 280,000; AID 2071; S. cerevisiae NALP1/ASC/caspase-1 growth, X-gal OD620, 72 h; inhibition, % at 10 µM; in the data active means inhibition mostly above about 24%, no sharp cut-off; inactive means mostly below about 32%
Active calls of the source: *; ! = repeats disagree.

How did COc1ccc(OCc2n(CC(=O)OC3CC(C)CCC3C(C)C)c3ccccc3[n+]2C)cc1 (centres undefined) do in these assays?
UCH37 inh: 6; ALR H2O2 inh: -5; Calb FLC: -1; ATG4B inh: 19; NLRP3 yeast inh: 6

Results for CC(=O)Nc1ccc(OCC(O)CN2CCN(c3ccc(F)cc3)CC2)cc1 (centres undefined) ?
UCH37 inh: 1; ALR H2O2 inh: 98*; Calb FLC: -14; ATG4B inh: 3; NLRP3 yeast inh: 20; NALP1 inh: 20

How did CC(C)n1c(NCc2ccccc2O)nc2ccccc21 do in these assays?
UCH37 inh: 3; ALR H2O2 inh: 98*; Calb FLC: 11; ATG4B inh: -1; NLRP3 yeast inh: -3; NALP1 inh: 6

What do the screens show for `COc1ccc(NC2CCCN(C(=O)c3ccc(OC)o3)C2)cc1` (centres undefined)?
UCH37 inh: 0; ALR H2O2 inh: 99*; Calb FLC: 6; ATG4B inh: 1; NLRP3 yeast inh: 22; NALP1 inh: 7

Results for COc1ccc(OC)c(C=NNC(=O)C(=O)N2CCCCCC2)c1 ?
UCH37 inh: -22

Results for COc1ccc(-c2nc(CN3CCN(C(=O)c4ccco4)CC3)c(C)o2)cc1OC ?
UCH37 inh: 1; ALR H2O2 inh: -8; Calb FLC: -3; ATG4B inh: 23; NLRP3 yeast inh: 19; NALP1 inh: 5

Results for COc1cc(C(C[N+](=O)[O-])c2c(C)[nH]c3ccccc23)ccc1O (centres undefined) ?
UCH37 inh: 2; ALR H2O2 inh: 99*; Calb FLC: 12; ATG4B inh: -20; NLRP3 yeast inh: 10; NALP1 inh: 6

What do the screens show for `CSc1nsc(SCC(=O)Nc2ccc(O)c(C(=O)O)c2)n1`?
ALR H2O2 inh: 82*; Calb FLC: 0; ATG4B inh: 21; NLRP3 yeast inh: 9; NALP1 inh: 12

What do the screens show for `O=C(NN=Cc1cc2c(cc1Cl)OCO2)c1cc(-c2ccccc2)n[nH]1`?
UCH37 inh: -16

Results for CC(C)C(C(=O)O)N1C(=O)/C(=C/C=C/c2ccco2)SC1=S (centres undefined) ?
UCH37 inh: 5; ALR H2O2 inh: 99*; Calb FLC: 7; ATG4B inh: 65*; NLRP3 yeast inh: 12; NALP1 inh: 0

How did CC(=O)[C@@H]1[C@@H]2C(=O)N(Cc3ccccc3)C(=O)[C@@H]2C2c3ccccc3C=CN21 (some centres undefined) do in these assays?
UCH37 inh: 58*; ALR H2O2 inh: 1; Calb FLC: 1; ATG4B inh: 12; NLRP3 yeast inh: 8; NALP1 inh: -11

What do the screens show for `NC(=O)c1cc2ccccc2oc1=NNC(=O)c1ccc(F)cc1`?
UCH37 inh: 8

Results for O=c1cc(-c2cccc(Br)c2)nc(-c2ccccc2F)o1 ?
UCH37 inh: 1; ALR H2O2 inh: 2; Calb FLC: 9; ATG4B inh: 46*; NLRP3 yeast inh: 10; NALP1 inh: 28

What do the screens show for `CC(=O)Nc1cccc(C(C)=NNC(=O)c2ccc(O)cc2)c1`?
UCH37 inh: 2

What do the screens show for `CN(C)CCn1c2c(c(SCC(=O)Nc3cccc4ccccc34)nc1=O)CCCC2`?
UCH37 inh: -1; ALR H2O2 inh: 20; Calb FLC: 8; ATG4B inh: -9; NLRP3 yeast inh: 18

How did CC(=NNC(=O)CCCNc1cccc(C)c1)c1ccncc1 do in these assays?
UCH37 inh: 2

Results for CS(=O)(=O)c1nc(-c2cccs2)cc(C(F)(F)F)n1 ?
ALR H2O2 inh: 99*; Calb FLC: 97*; NLRP3 yeast inh: 28; NALP1 inh: 12

Results for COc1ccc(OC)c(-c2c3cc(O)c(=O)cc-3oc3cc(O)c(O)cc23)c1 ?
ALR H2O2 inh: 80*; ATG4B inh: -138; NALP1 inh: 15

How did CCCOP(=O)(OCCC)C1(Nc2ccc(C)cc2)CCCCC1 do in these assays?
UCH37 inh: 2; ALR H2O2 inh: 93*; Calb FLC: 2; ATG4B inh: 1; NLRP3 yeast inh: 0; NALP1 inh: -2

Results for S=c1[nH]nc2n1CCCN2 ?
UCH37 inh: 5; ALR H2O2 inh: 95*; Calb FLC: -2; ATG4B inh: 7; NLRP3 yeast inh: 13; NALP1 inh: 6

Results for CN(O)C=NC(=S)Nc1ccc(Cl)cc1Cl ?
UCH37 inh: 3

Results for CCCCc1cc2c(c(NC(C)=O)n1)c(=O)oc1ccccc12 ?
UCH37 inh: -49; ALR H2O2 inh: -5; Calb FLC: -3; NLRP3 yeast inh: 9; NALP1 inh: 9

Results for Cn1c(=O)[nH]c(=O)c2c1nc(Br)n2CC=NNC(N)=S ?
UCH37 inh: 2

How did Nc1cc(=O)nc(SCC(=O)N2CCN(c3ccccc3)CC2)n1-c1ccccc1 do in these assays?
UCH37 inh: 1; ALR H2O2 inh: 51; Calb FLC: 3; ATG4B inh: -3; NLRP3 yeast inh: -4; NALP1 inh: 17

What do the screens show for `COc1ccc2ccccc2c1C=NNC(=O)c1cc(C)[nH]n1`?
UCH37 inh: 4

Results for Cc1cn2nc(N)c3ccccc3c2n1 ?
UCH37 inh: -121; ALR H2O2 inh: -4; ATG4B inh: -6; NLRP3 yeast inh: 10; NALP1 inh: -13

What do the screens show for `O=C(Cn1ncc(Cl)c(Cl)c1=O)NCC1CCCCC1`?
UCH37 inh: 4; ALR H2O2 inh: 95*; ATG4B inh: 17; NALP1 inh: 40

How did Cc1cc(C(=O)N2CCCC(C(=O)c3cccc(C(F)(F)F)c3)C2)n[nH]1 (centres undefined) do in these assays?
UCH37 inh: 1; ALR H2O2 inh: 2; Calb FLC: -2; ATG4B inh: 11; NLRP3 yeast inh: 18; NALP1 inh: 5

What do the screens show for `Cc1ccc(NC(=O)/C(=C\c2ccc([N+](=O)[O-])cc2)NC(=O)c2ccccc2)cc1`?
UCH37 inh: 7; ALR H2O2 inh: 2; Calb FLC: 14; ATG4B inh: 5; NLRP3 yeast inh: 11; NALP1 inh: 4

Results for O=C(O)CN1C(=O)/C(=C\c2cccc(OCc3ccc(Cl)cc3Cl)c2)SC1=S ?
ALR H2O2 inh: 99*; Calb FLC: 36; ATG4B inh: 28; NLRP3 yeast inh: 11; NALP1 inh: 1

Results for Nc1nonc1C(=O)N/N=C/c1cc(Br)ccc1O ?
ALR H2O2 inh: -6; Calb FLC: 101*; ATG4B inh: -2; NLRP3 yeast inh: 47; NALP1 inh: -7

Results for Cc1csc(=NC(=O)c2ccccc2)n1Cc1ccco1 ?
UCH37 inh: -23; ALR H2O2 inh: 33; Calb FLC: 9; ATG4B inh: -4; NLRP3 yeast inh: 8; NALP1 inh: -2

How did C=CCn1c(C)csc1=Nc1ccc(C(C)=O)cc1 do in these assays?
UCH37 inh: 1; ALR H2O2 inh: 16; Calb FLC: 15; ATG4B inh: -7; NLRP3 yeast inh: 20; NALP1 inh: 8

Results for Cc1nc2c(=O)oc3ccccc3c2n1-c1ccccc1 ?
UCH37 inh: 2; ALR H2O2 inh: 1; Calb FLC: 92*; ATG4B inh: -10; NLRP3 yeast inh: 2; NALP1 inh: 0

Results for CCOc1cc(C=NNC(=O)c2ccc(NC(=O)C(C)(C)C)cc2)ccc1OC(=O)c1ccc(OC)cc1 ?
UCH37 inh: 3

Bioassay records deposited in PubChem BioAssay by several laboratories.
